Measurements from different studies.
Lines come from different studies, so protocols differ.
Effect on: cell growth or viability

COC(=O)[C@]1(O)C[C@@H](O)[C@@H](O)[C@H](OC(=O)/C=C/c2ccc(O)c(O)c2)C1
IC50 (HEp-2; WST-1): 21.2 µM

CC(C)(C)CC(C)(C)Nc1c(-c2ccccc2)nc2ncccn12
viability (MCF7; MTT; 25 µM, 48 h): 44.9%

C=C1C(=O)O[C@H]2[C@H]1CC/C(C)=C/CC[C@@]1(C)O[C@@H]21
IC50 (THP-1; ATP luminescence; 17 h): 8.89 µM

CC(=O)OC1c2c(ccc3ccc(=O)oc23)OC(C)(C)C1OC(=O)C(C)(O)C(C)O (stereo not drawn)
IC50 (MCF7; WST-1): 6.1 µM

C/C(=C\C(=O)OCCCCCCCCC(=O)O)C[C@@H]1OC[C@H](C[C@@H]2O[C@H]2[C@@H](C)[C@H](C)O)[C@@H](O)[C@H]1O
CC50 (TZM-bl): > 100 µM

C=C(C)[C@H](CCC(C)(C)O)Cc1c(O)cc(OC)c2c1O[C@H](c1ccc(O)cc1O)CC2=O
IC50 (MCF7; MTT; 48 h): > 100 µM

C[C@@H]1[C@H](O)[C@@H](C)/C=C/C=C/C=C/C=C/C=C/C=C/C=C/[C@H](O[C@@H]2O[C@H](C)[C@@H](O)[C@H](N)[C@@H]2O)C[C@@H]2O[C@](O)(C[C@@H](O)C[C@@H](O)[C@H](O)CC[C@@H](O)C[C@@H](O)CC(=O)O[C@H]1C)C[C@H](O)[C@H]2C(=O)O
CC50 (THP-1; MTT; 72 h): 3.6 µM

CC1(C)CC[C@]2(C)CC[C@]3(C)[C@H]4CC=C5[C@@H](CC[C@H](O)C5(C)C)[C@]4(C)CC[C@@]3(C)[C@@H]2C1
IC50 (HEp-2; WST-1): 48.1 µM

CCCCCCCCCCCCCCCCOP(=O)([O-])OCC[N+](C)(C)C
CC50 (THP-1; 72 h): > 40 µM

O=[N+]([O-])c1ccc(-c2nc3cccc(O)c3[nH]2)o1
CC50 (HEp-2; resazurin; 72 h): 31.6 µM

CC(=O)O[C@@H]1c2c(ccc3ccc(=O)oc23)OC(C)(C)[C@@H]1OC(=O)C1(C)OC1C (stereo partly drawn)
IC50 (MCF7; WST-1): 25.1 µM

Cc1cn([C@H]2C[C@H](N=[N+]=[N-])[C@@H](CO)O2)c(=O)[nH]c1=O
CC50 (TZM-bl; MTT; 48 h): > 200 µg/mL

C[C@H]1[C@H](C)CC[C@]2(C(=O)O)CC[C@]3(C)C(=CC[C@@H]4[C@@]5(C)CC[C@H](O)C(C)(C)[C@@H]5CC[C@]43C)[C@H]12
IC50 (WS1; 48 h): 14 µM

Cc1nc(C(CN)NC(=O)C(=O)Nc2ccc3c(c2)OCO3)sc1CO (stereo not drawn)
CC50 (TZM-bl; MTS; 72 h): ≥ 750 µM

O=[N+]([O-])c1ccc(-c2nc3cc(F)ccc3[nH]2)o1
CC50 (HEp-2; resazurin; 72 h): 3.1 µM
